Measured values published in ChEMBL document CHEMBL1212840, “Lysine N(epsilon)-trimethylation, a tool for improving the selectivity of antimicrobial peptides” (J Med Chem, 2010).
Square brackets hold non-standard residues; d marks the D form. Peptide text beside a SMILES is read from it. Lys(Me3) = C[N+](C)(C)CCCC[C@H](N)C(=O)O

Legend:
[1] = Selectivity index, ratio of IC50 for sheep erythrocyte to LC50 for Leishmania donovani MHOM/SD/001S-2D promastigotes
Procedure, shortened: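 SI = HC50/LC50. For HC50, washed sheep erythrocytes at 2 × 10^7 cells/mL in Hank's are exposed to peptide for 4 h at 37 °C. Hemoglobin in the supernatant is read at 550 nm; 0.1% Triton X-100 gives full lysis, and HC50 is 50% release.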

[2] = Selectivity index, ratio of IC50 for sheep erythrocyte to LC50 for Leishmania pifanoi MHOM/VE/60/LTrod amastigotes
Procedure, shortened: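 SI = HC50/LC50. HC50 comes from sheep erythrocytes (2 × 10^7 cells/mL in Hank's, 4 h, 37 °C, hemoglobin at 550 nm, 0.1% Triton X-100 as full lysis). For LC50, L. pifanoi axenic amastigotes at 2 × 10^7/mL in Hank's + 20 mM glucose get peptide for 4 h at 32 °C. An aliquot is then regrown in complete medium for 96 h at 32 °C.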

Leishmania donovani [3] = assay: Antileishmanial activity against Leishmania donovani MHOM/SD/001S-2D promastigotes after 72 hrs by MTT assay; assay type: functional, organism-based
Procedure, shortened: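 L. donovani promastigotes (strain MHOM/SD/00/1S-2D) are harvested at late exponential phase and washed in Hank's + 20 mM D-glucose, pH 7.2. They are treated with peptide at 2 × 10^7 parasites/mL for 4 h at 26 °C. A 20 μL aliquot then goes into complete medium for 72 h at 26 °C to let survivors proliferate. LC50 is 50% inhibition of proliferation. Triplicates, repeated at least twice.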

Leishmania pifanoi [4] = assay: Antileishmanial activity against Leishmania pifonoi MHOM/VE/60/LTrod promastigotes after 72 hrs by MTT assay; assay type: functional, organism-based
[5] = Toxicity in sheep erythrocyte assessed as hemolysis; assay type: cell-based, Ovis aries; details: sheep erythrocytes
Procedure, shortened: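 Washed sheep erythrocytes at 2 107 cells/mL in Hank's medium were exposed to peptide for 4 h at 37 °C, then spun (5 min, 4 °C). Hemoglobin in the supernatant was read at 550 nm. HC50 is the peptide concentration releasing 50% of the hemoglobin freed by 0.1% Triton X-100.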

Staphylococcus aureus = assay: Antimicrobial activity against Staphylococcus aureus CECT 240 by turbidimetry; assay type: functional
Acinetobacter baumannii = assay: Antimicrobial activity against Acinetobacter baumannii ATCC 19606 ATCC 19606 by turbidimetry; assay type: functional
[6] = Selectivity index, ratio of HC50 for sheep erythrocyte to MIC50 for Staphylococcus aureus CECT 240; assay type: functional
[7] = Selectivity index, ratio of HC50 for sheep erythrocyte to MIC50 for Acinetobacter baumannii ATCC 19606 ATCC 19606; assay type: functional
Leishmania pifanoi [8] = assay: Antileishmanial activity against Leishmania pifonoi MHOM/VE/60/LTrod amastigotes after 4 hrs by MTT assay
Leishmania donovani [9] = assay: Antileishmanial activity against Leishmania donovani MHOM/SD/001S-2D promastigotes after 4 hrs by MTT assay

Row | Molecule | Selectivity Index [1] | Selectivity Index [2] | LC50 (Leishmania donovani [3]) | LC50 (Leishmania pifanoi [4]) | HC50 [5] | MIC50 (Staphylococcus aureus) | MIC50 (Acinetobacter baumannii) | Selectivity Index [6] | Selectivity Index [7] | IC50 (Leishmania pifanoi [8]) | IC50 (Leishmania donovani [9])
1 | CC[C@H](C)[C@H](NC(=O)[C@H](CCCCN)NC(=O)[C@H](CCCCN)NC(=O)[C@H](Cc1ccccc1)NC(=O)[C@H](CC(C)C)NC(=O)[C@H](CCCC[N+](C)(C)C)NC(=O)[C@H](Cc1c[nH]c2ccccc12)NC(=O)[C@@H](N)CCCCN)C(=O)NCC(=O)N[C@@H](C)C(=O)N[C@H](C(=O)N[C@@H](CC(C)C)C(=O)N[C@@H](CCCCN)C(=O)N[C@H](C(=O)N[C@@H](CC(C)C)C(N)=O)C(C)C)C(C)C.[Cl-] (H-KW[Lys(Me3)]LFKKIGAVLKVL-NH2) | 27.6 | 10.4 | 3.1 µM | 8.2 µM | 85.6 µM | 2.4 µM | 1.7 µM | 35.7 | 50.3 | 9.4 µM | 3.3 µM
2 | CC[C@H](C)[C@H](NC(=O)[C@H](CCCCN)NC(=O)[C@H](CCCCN)NC(=O)[C@H](Cc1ccccc1)NC(=O)[C@H](CC(C)C)NC(=O)[C@H](CCCCN)NC(=O)[C@H](Cc1c[nH]c2ccccc12)NC(=O)[C@@H](N)CCCC[N+](C)(C)C)C(=O)NCC(=O)N[C@@H](C)C(=O)N[C@H](C(=O)N[C@@H](CC(C)C)C(=O)N[C@@H](CCCCN)C(=O)N[C@H](C(=O)N[C@@H](CC(C)C)C(N)=O)C(C)C)C(C)C.[Cl-] (H-[Lys(Me3)]WKLFKKIGAVLKVL-NH2) | 27.6 | 12 | 2.8 µM | 6.4 µM | 77.2 µM | 3.4 µM | 1.3 µM | 22.7 | 59.4 | 6 µM | 3.9 µM
3 | CC[C@H](C)[C@H](NC(=O)[C@H](CCCCN)NC(=O)[C@H](CCCC[N+](C)(C)C)NC(=O)[C@H](Cc1ccccc1)NC(=O)[C@H](CC(C)C)NC(=O)[C@H](CCCCN)NC(=O)[C@H](Cc1c[nH]c2ccccc12)NC(=O)[C@@H](N)CCCCN)C(=O)NCC(=O)N[C@@H](C)C(=O)N[C@H](C(=O)N[C@@H](CC(C)C)C(=O)N[C@@H](CCCCN)C(=O)N[C@H](C(=O)N[C@@H](CC(C)C)C(N)=O)C(C)C)C(C)C.[Cl-] (H-KWKLF[Lys(Me3)]KIGAVLKVL-NH2) | 92.7 | 9.6 | 1.7 µM | 16.3 µM | 158 µM | 4.6 µM | 1.4 µM | 34.3 | 112.2 | 13.4 µM | 3.7 µM
4 | CC[C@H](C)[C@H](NC(=O)[C@H](CCCC[N+](C)(C)C)NC(=O)[C@H](CCCC[N+](C)(C)C)NC(=O)[C@H](Cc1ccccc1)NC(=O)[C@H](CC(C)C)NC(=O)[C@H](CCCC[N+](C)(C)C)NC(=O)[C@H](Cc1c[nH]c2ccccc12)NC(=O)[C@@H](N)CCCC[N+](C)(C)C)C(=O)NCC(=O)N[C@@H](C)C(=O)N[C@H](C(=O)N[C@@H](CC(C)C)C(=O)N[C@@H](CCCC[N+](C)(C)C)C(=O)N[C@H](C(=O)N[C@@H](CC(C)C)C(N)=O)C(C)C)C(C)C (H-[Lys(Me3)]W[Lys(Me3)]LF[Lys(Me3)][Lys(Me3)]IGAVL[Lys(Me3)]VL-NH2) |  |  | > 50 µM | > 50 µM | > 200 µM | > 30 µM | > 30 µM |  |  | > 50 µM | > 50 µM
5 | CC[C@H](C)[C@H](NC(=O)[C@H](CCCCN)NC(=O)[C@H](CCCCN)NC(=O)[C@H](Cc1ccccc1)NC(=O)[C@H](CC(C)C)NC(=O)[C@H](CCCCN)NC(=O)[C@H](Cc1c[nH]c2ccccc12)NC(=O)[C@@H](N)CCCCN)C(=O)NCC(=O)N[C@@H](C)C(=O)N[C@H](C(=O)N[C@@H](CC(C)C)C(=O)N[C@@H](CCCC[N+](C)(C)C)C(=O)N[C@H](C(=O)N[C@@H](CC(C)C)C(N)=O)C(C)C)C(C)C.[Cl-] (H-KWKLFKKIGAVL[Lys(Me3)]VL-NH2) | 63 | 13.5 | 2.5 µM | 11.6 µM | 157 µM | 4.4 µM | 2.1 µM | 35.8 | 74.9 | 10.1 µM | 3.5 µM
6 | H-KWKLFKKIGAVLKVL-NH2 | 26.8 | 8.9 | 1.5 µM | 4.5 µM | 40.2 µM | 2.9 µM | 1.1 µM | 13.8 | 36.5 | 4.3 µM | 1.8 µM
7 | CC[C@H](C)[C@H](NC(=O)[C@H](CCCCN)NC(=O)[C@H](CCCC[N+](C)(C)C)NC(=O)[C@H](Cc1ccccc1)NC(=O)[C@H](CC(C)C)NC(=O)[C@H](CCCC[N+](C)(C)C)NC(=O)[C@H](Cc1c[nH]c2ccccc12)NC(=O)[C@@H](N)CCCCN)C(=O)NCC(=O)N[C@@H](C)C(=O)N[C@H](C(=O)N[C@@H](CC(C)C)C(=O)N[C@@H](CCCCN)C(=O)N[C@H](C(=O)N[C@@H](CC(C)C)C(N)=O)C(C)C)C(C)C.[Cl-].[Cl-] (H-KW[Lys(Me3)]LF[Lys(Me3)]KIGAVLKVL-NH2) | 17.4 | 7.1 | 6.7 µM | 16.5 µM | 117 µM | 6.2 µM | 2 µM | 18.9 | 58.6 | 7.4 µM | 5.1 µM
8 | CC[C@H](C)[C@H](NC(=O)[C@H](CCCC[N+](C)(C)C)NC(=O)[C@H](CCCCN)NC(=O)[C@H](Cc1ccccc1)NC(=O)[C@H](CC(C)C)NC(=O)[C@H](CCCCN)NC(=O)[C@H](Cc1c[nH]c2ccccc12)NC(=O)[C@@H](N)CCCCN)C(=O)NCC(=O)N[C@@H](C)C(=O)N[C@H](C(=O)N[C@@H](CC(C)C)C(=O)N[C@@H](CCCCN)C(=O)N[C@H](C(=O)N[C@@H](CC(C)C)C(N)=O)C(C)C)C(C)C.[Cl-] (H-KWKLFK[Lys(Me3)]IGAVLKVL-NH2) | 71.3 | 13.5 | 2.3 µM | 12.1 µM | 164 µM | 7.2 µM | 1.9 µM | 22.8 | 86.3 | 11.4 µM | 3.7 µM
9 | CC[C@H](C)[C@H](NC(=O)[C@H](CCCC[N+](C)(C)C)NC(=O)[C@H](CCCC[N+](C)(C)C)NC(=O)[C@H](Cc1ccccc1)NC(=O)[C@H](CC(C)C)NC(=O)[C@H](CCCCN)NC(=O)[C@H](Cc1c[nH]c2ccccc12)NC(=O)[C@@H](N)CCCCN)C(=O)NCC(=O)N[C@@H](C)C(=O)N[C@H](C(=O)N[C@@H](CC(C)C)C(=O)N[C@@H](CCCCN)C(=O)N[C@H](C(=O)N[C@@H](CC(C)C)C(N)=O)C(C)C)C(C)C.[Cl-].[Cl-] (H-KWKLF[Lys(Me3)][Lys(Me3)]IGAVLKVL-NH2) | 25.3 | 4.9 | 5.3 µM | 27 µM | 134 µM | 10.7 µM | 2.6 µM | 12.5 | 51.5 | 9.2 µM | 6.1 µM
10 | CC[C@H](C)[C@H](NC(=O)[C@H](CCCCN)NC(=O)[C@H](CCCCN)NC(=O)[C@H](Cc1ccccc1)NC(=O)[C@H](CC(C)C)NC(=O)[C@H](CCCC[N+](C)(C)C)NC(=O)[C@H](Cc1c[nH]c2ccccc12)NC(=O)[C@@H](N)CCCC[N+](C)(C)C)C(=O)NCC(=O)N[C@@H](C)C(=O)N[C@H](C(=O)N[C@@H](CC(C)C)C(=O)N[C@@H](CCCCN)C(=O)N[C@H](C(=O)N[C@@H](CC(C)C)C(N)=O)C(C)C)C(C)C.[Cl-].[Cl-] (H-[Lys(Me3)]W[Lys(Me3)]LFKKIGAVLKVL-NH2) | 6.7 | 4.2 | 15.5 µM | 24.8 µM | 105 µM | 8 µM | 3.5 µM | 13.1 | 30 | 16.2 µM | 12.8 µM
